According to ChEMBL document CHEMBL3286116, “Synthesis, biological evaluation and structure-activity correlation study of a series of imidazol-based compounds as Candida albicans inhibitors” (Eur J Med Chem, 2014):
Converted amounts (≈) assume the structure as drawn.

Experiments:
Candida albicans [1] = experiment: Antifungal activity against Candida albicans ATCC 90028 after 48 hrs by CLSI broth microdilution method; type: functional; conditions: ATCC 90028, 48 h
Method in brief: (§1)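 Yeast CLSI broth microdilution (M27-A3). Compounds dissolved in DMSO at 100× the top test concentration, then diluted as serial two-fold dilutions in RPMI 1640 to final 0.125–64. Inoculum was 1.0–1.5 × 10^3 cells mL−1, incubated at 35 °C and read for growth at 48 h. MIC is the lowest concentration giving ≥50% growth inhibition versus growth control. Reported as the median of five replicates and as the geometric mean.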

Candida albicans [2] = experiment: Antifungal activity against Candida albicans ATCC 20891 after 48 hrs by CLSI broth microdilution method; type: functional; conditions: ATCC 20891, 48 h; method in brief: as §1
Candida albicans [3] = experiment: Antifungal activity against Candida albicans PMC 1011 after 48 hrs by CLSI broth microdilution method; type: functional; conditions: PMC 1011, 48 h; method in brief: as §1
Pichia kudriavzevii [4] = experiment: Antifungal activity against Candida krusei DSM 6128 after 48 hrs by CLSI broth microdilution method; type: functional; conditions: DSM 6128, 48 h; method in brief: as §1
Pichia kudriavzevii [5] = experiment: Antifungal activity against Candida krusei PMC 0613 after 48 hrs by CLSI broth microdilution method; type: functional; conditions: PMC 0613, 48 h; method in brief: as §1
Candida tropicalis [6] = experiment: Antifungal activity against Candida tropicalis PMC 0910 after 48 hrs by CLSI broth microdilution method; type: functional; conditions: PMC 0910, 48 h; method in brief: as §1
Candida tropicalis [7] = experiment: Antifungal activity against Candida tropicalis DSM 11953 after 48 hrs by CLSI broth microdilution method; type: functional; conditions: DSM 11953, 48 h; method in brief: as §1
Candida parapsilosis [8] = experiment: Antifungal activity against Candida parapsilosis DSM 11224 after 48 hrs by CLSI broth microdilution method; type: functional; conditions: Lodderomyces parapsilosis, DSM 11224, 48 h; method in brief: as §1
Candida parapsilosis [9] = experiment: Antifungal activity against Candida parapsilosis ATCC 22019 after 48 hrs by CLSI broth microdilution method; type: functional; conditions: Lodderomyces parapsilosis, ATCC 22019, 48 h; method in brief: as §1
Nakaseomyces glabratus [10] = experiment: Antifungal activity against Candida glabrata PMC 0805 after 48 hrs by CLSI broth microdilution method; type: functional; conditions: PMC 0805, 48 h; method in brief: as §1
Nakaseomyces glabratus [11] = experiment: Antifungal activity against Candida glabrata PMC 0807 after 48 hrs by CLSI broth microdilution method; type: functional; conditions: PMC 0807, 48 h; method in brief: as §1
Cryptococcus neoformans [12] = experiment: Antifungal activity against Cryptococcus neoformans PMC 2123 after 72 hrs by CLSI broth microdilution method; type: functional; conditions: PMC 2123, 72 h
Method in brief: (§2)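 Cryptococcus neoformans tested by CLSI broth microdilution in RPMI 1640, with serial two-fold dilutions from DMSO stocks at 100× the top concentration, final 0.125–64. Inoculum was 1.0–1.5 × 10^3 cells mL−1 at 35 °C, with growth read at 72 h. MIC is the lowest concentration with ≥50% growth inhibition versus control. Median of five replicates, plus geometric mean.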

Cryptococcus neoformans [13] = experiment: Antifungal activity against Cryptococcus neoformans PMC 2136 after 72 hrs by CLSI broth microdilution method; type: functional; conditions: PMC 2136, 72 h; method in brief: as §2
Cryptococcus neoformans [14] = experiment: Antifungal activity against Cryptococcus neoformans PMC 2115 after 72 hrs by CLSI broth microdilution method; type: functional; conditions: PMC 2115, 72 h; method in brief: as §2
Cryptococcus neoformans [15] = experiment: Antifungal activity against Cryptococcus neoformans PMC 2103 after 72 hrs by CLSI broth microdilution method; type: functional; conditions: PMC 2103, 72 h; method in brief: as §2
Cryptococcus neoformans [16] = experiment: Antifungal activity against Cryptococcus neoformans PMC 2107 after 72 hrs by CLSI broth microdilution method; type: functional; conditions: PMC 2107, 72 h; method in brief: as §2
Cryptococcus neoformans [17] = experiment: Antifungal activity against Cryptococcus neoformans PMC 2102 after 72 hrs by CLSI broth microdilution method; type: functional; conditions: PMC 2102, 72 h; method in brief: as §2
Cryptococcus neoformans [18] = experiment: Antifungal activity against Cryptococcus neoformans DSM 11959 after 72 hrs by CLSI broth microdilution method; type: functional; conditions: DSM 11959, 72 h; method in brief: as §2
Cryptococcus neoformans [19] = experiment: Antifungal activity against Cryptococcus neoformans PMC 2111 after 72 hrs by CLSI broth microdilution method; type: functional; conditions: PMC 2111, 72 h; method in brief: as §2
[20] = test system: Trichophyton mentagrophytes; experiment: Antifungal activity against Trichophyton mentagrophytes DSM 4870 after 72 hrs by CLSI broth microdilution method; type: functional; conditions: DSM 4870, 72 h
Method in brief: (§3)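 Dermatophytes tested by CLSI broth microdilution for filamentous fungi (M38-A2). Serial two-fold dilutions of DMSO-dissolved compound in RPMI 1640, final 0.125–64. Inoculum was 0.4–5 × 10^4 CFU mL−1, incubated at 35 °C and read at 72 h. MIC80 is the lowest concentration giving ≥80% growth inhibition versus growth control. Median of five replicates, plus geometric mean.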

[21] = test system: Trichophyton mentagrophytes; experiment: Antifungal activity against Trichophyton mentagrophytes PMC 6515 after 72 hrs by CLSI broth microdilution method; type: functional; conditions: PMC 6515, 72 h; method in brief: as §3
[22] = test system: Trichophyton mentagrophytes; experiment: Antifungal activity against Trichophyton mentagrophytes PMC 6531 after 72 hrs by CLSI broth microdilution method; type: functional; conditions: PMC 6531, 72 h; method in brief: as §3
[23] = test system: Trichophyton mentagrophytes; experiment: Antifungal activity against Trichophyton mentagrophytes PMC 6509 after 72 hrs by CLSI broth microdilution method; type: functional; conditions: PMC 6509, 72 h; method in brief: as §3
[24] = test system: Trichophyton mentagrophytes; experiment: Antifungal activity against Trichophyton mentagrophytes PMC 6503 after 72 hrs by CLSI broth microdilution method; type: functional; conditions: PMC 6503, 72 h; method in brief: as §3
[25] = test system: Trichophyton mentagrophytes; experiment: Antifungal activity against Trichophyton mentagrophytes PMC 6552 after 72 hrs by CLSI broth microdilution method; type: functional; conditions: PMC 6552, 72 h; method in brief: as §3
Nannizzia gypsea [26] = experiment: Antifungal activity against Microsporum gypseum PMC 7303 after 72 hrs by CLSI broth microdilution method; type: functional; conditions: PMC 7303, 72 h; method in brief: as §3
Nannizzia gypsea [27] = experiment: Antifungal activity against Microsporum gypseum PMC 7331 after 72 hrs by CLSI broth microdilution method; type: functional; conditions: PMC 7331, 72 h; method in brief: as §3
Nannizzia gypsea [28] = experiment: Antifungal activity against Microsporum gypseum DSM 3824 after 72 hrs by CLSI broth microdilution method; type: functional; conditions: DSM 3824, 72 h; method in brief: as §3
[29] = Cytotoxicity against human A549 cells after 48 hrs by MTT assay; type: cell-based
Method in brief: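 A549 cells (ATCC CCL-185) seeded at 2 × 10^4/well in phenol-red-free RPMI 1640 with 10% FBS, L-glutamine, penicillin and streptomycin, at 37 °C and 5% CO2. Exposed 48 h to DMSO-dissolved compounds (final 16–256; at least five concentrations, triplicate). MTT added for 3–4 h, crystals solubilized, OD read at 570 nm. CC50 taken versus the DMSO control. Mean ± SD of two independent experiments.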

Candida albicans [30] = experiment: Antifungal activity against Candida albicans ATCC 24433 after 48 hrs by CLSI broth microdilution method; type: functional; conditions: ATCC 24433, 48 h; method in brief: as §1
Candida albicans [31] = experiment: Antifungal activity against Candida albicans ATCC 3153 after 48 hrs by CLSI broth microdilution method; type: functional; conditions: ATCC 3153, 48 h; method in brief: as §1
Candida albicans [32] = experiment: Antifungal activity against Candida albicans ATCC 10231 after 48 hrs by CLSI broth microdilution method; type: functional; conditions: ATCC 10231, 48 h; method in brief: as §1
Candida albicans [33] = experiment: Antifungal activity against Candida albicans ATCC 76615 after 48 hrs by CLSI broth microdilution method; type: functional; conditions: ATCC 76615, 48 h; method in brief: as §1
Candida albicans [34] = experiment: Antifungal activity against Candida albicans ATCC 10261 after 48 hrs by CLSI broth microdilution method; type: functional; conditions: ATCC 10261, 48 h; method in brief: as §1

MIC50 (Candida albicans [1]): 0.5 µg/mL (≈ 1.17 µM) | MIC50 (Candida albicans [2]): 0.5 µg/mL (≈ 1.17 µM) | MIC50 (Candida albicans [3]): 0.5 µg/mL (≈ 1.17 µM) | MIC50 (Pichia kudriavzevii [4]): 8 µg/mL (≈ 18.7 µM) | MIC50 (Pichia kudriavzevii [5]): 1 µg/mL (≈ 2.33 µM) | MIC50 (Candida tropicalis [6]): 2 µg/mL (≈ 4.66 µM) | MIC50 (Candida tropicalis [7]): 2 µg/mL (≈ 4.66 µM) | MIC50 (Candida parapsilosis [8]): 0.25 µg/mL (≈ 0.583 µM) | MIC50 (Candida parapsilosis [9]): 2 µg/mL (≈ 4.66 µM) | MIC50 (Nakaseomyces glabratus [10]): 2 µg/mL (≈ 4.66 µM) | MIC50 (Nakaseomyces glabratus [11]): 8 µg/mL (≈ 18.7 µM) | MIC50 (Cryptococcus neoformans [12]): 4 µg/mL (≈ 9.33 µM) | MIC50 (Cryptococcus neoformans [13]): 4 µg/mL (≈ 9.33 µM) | MIC50 (Cryptococcus neoformans [14]): 4 µg/mL (≈ 9.33 µM) | MIC50 (Cryptococcus neoformans [15]): 2 µg/mL (≈ 4.66 µM) | MIC50 (Cryptococcus neoformans [16]): 1 µg/mL (≈ 2.33 µM) | MIC50 (Cryptococcus neoformans [17]): 4 µg/mL (≈ 9.33 µM) | MIC50 (Cryptococcus neoformans [18]): 4 µg/mL (≈ 9.33 µM) | MIC50 (Cryptococcus neoformans [19]): 4 µg/mL (≈ 9.33 µM) | MIC80 [20]: 16 µg/mL (≈ 37.3 µM) | MIC80 [21]: 8 µg/mL (≈ 18.7 µM) | MIC80 [22]: 8 µg/mL (≈ 18.7 µM) | MIC80 [23]: 16 µg/mL (≈ 37.3 µM) | MIC80 [24]: 16 µg/mL (≈ 37.3 µM) | MIC80 [25]: 32 µg/mL (≈ 74.6 µM) | MIC80 (Nannizzia gypsea [26]): 16 µg/mL (≈ 37.3 µM) | MIC80 (Nannizzia gypsea [27]): 4 µg/mL (≈ 9.33 µM) | MIC80 (Nannizzia gypsea [28]): 16 µg/mL (≈ 37.3 µM) | MIC50 (Candida albicans [30]): 4 µg/mL (≈ 9.33 µM) | MIC50 (Candida albicans [31]): 8 µg/mL (≈ 18.7 µM) | MIC50 (Candida albicans [32]): 2 µg/mL (≈ 4.66 µM) | MIC50 (Candida albicans [33]): 8 µg/mL (≈ 18.7 µM) | MIC50 (Candida albicans [34]): 1 µg/mL (≈ 2.33 µM)
Compound: O=C(OC(Cn1ccnc1)c1ccc(F)cc1)N1CCN(c2ccc(Cl)cc2)CC1 (centres undefined)
CC50 at 48 h [29]: 78.4 µg/mL (≈ 183 µM)
